Compounds with a hit are over-represented: about 1.8% of the library has one in this group of screens.
Beta2AR agonist = beta2AR agonists driving receptor internalization, primary screen, cell-based, FAP fluorogen, flow cytometry | Beta-2 adrenergic receptor (Homo sapiens), P07550 | Am2.2-beta2AR cells | response, % (test concentration not listed) | 340,000 tested, 0.43% active;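 active = response above a set limit, near 3 SD of response in nonfluorescent compounds, cut at about 42% in these data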
CXCR6 inh = CXCR6 receptor inhibitors, primary screen, cell-based, beta-arrestin, luminescence, CHO-K1 PathHunter, 1536-well | C-X-C chemokine receptor type 6 (Homo sapiens), O00574 | inhibition, % at 20 µM | 360,000 tested, 0.36% active | AID 602244, 2012; in the data active = inhibition above about 34%, passing the limit was not always enough;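 also: antagonist mode with CXCL16 agonist at 10 nM final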
EBI2 block = EBI2 receptor antagonists, beta-arrestin recruitment, primary screen, cell-based, luminescence, 7a,25-OHC stimulation, uHTS | 7a,25-OHC stimulated | 360,000 tested, 0.81% active | G-protein coupled receptor 183 (Homo sapiens), P32249 | inhibition, % at 5 µM; in the data active = inhibition above about 38%;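 also: enzyme fragment complementation signal reports receptor beta-arrestin coupling in cells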
APJ ag = agonists of human apelin receptor APJ, primary screen, CHO-K1 cells, PathHunter beta-arrestin, luminescence. P35414. 0% DMSO wells, 100% apelin. activation, % at 20 µM. 330,000 tested, 0.11% active. AID 2520, 2010;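 active = activation more than six SD over the plate average, tested at 20 µM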
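Material: engineered CHO-K1 APJ arrestin reporter cells; amount: 1000 CHO-K1 reporter cells seeded per well; incubation: compound stimulation 90 min at 25 °C, detection 60 min; signal: luminescent beta-gal fragment complementation, chemiluminescent substrate; read-out basis: APJ agonist activity; controls: DMSO-only wells as negative, 10 nM Apelin-13 as positive control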
CCR6 antagonist = CCR6 receptor antagonists, primary screen, cell-based, CHO-K1, luminescence, beta-arrestin, uHTS; 340,000 tested, 0.49% active; C-C chemokine receptor type 6 (Homo sapiens), P51684; CHO-K1 CCR6 PathHunter beta-arrestin, CCL20-stimulated; inhibition, % at 20 µM; AID 493098, 2011;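 active = compounds whose inhibition of the agonist-driven luminescence signal at 20 µM reaches about 50%, limit read from the data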;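 also: cells stimulated with CCL20 at 14 nM final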
Target sequence (P51684 whole entry, looked up): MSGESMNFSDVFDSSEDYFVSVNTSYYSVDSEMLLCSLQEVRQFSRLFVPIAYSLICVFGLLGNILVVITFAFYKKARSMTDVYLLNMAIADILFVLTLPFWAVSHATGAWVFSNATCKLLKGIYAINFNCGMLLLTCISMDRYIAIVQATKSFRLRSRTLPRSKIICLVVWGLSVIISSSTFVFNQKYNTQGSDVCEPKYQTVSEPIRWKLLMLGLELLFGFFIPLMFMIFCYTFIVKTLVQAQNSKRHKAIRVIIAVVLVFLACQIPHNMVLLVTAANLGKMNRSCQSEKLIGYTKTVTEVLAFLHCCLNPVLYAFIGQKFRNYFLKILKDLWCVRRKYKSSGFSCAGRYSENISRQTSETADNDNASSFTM
APJ antagonist = antagonists of human apelin receptor APJ, primary screen, CHO-K1 cells, beta-arrestin complementation, luminescence | P35414 | inhibition, % at 20 µM | 330,000 tested, 0.32% active;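 active = inhibition above about 40% at 20 µM, limit read from the data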;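 also: cells challenged with 10 nM apelin-13 agonist together with compound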
Beta2AR ag CP1 = beta2AR agonists via receptor internalization, confirmation, cell-based, FAP fluorogen, flow cytometry, single point, cherry pick 1; shares compounds with Beta2AR agonist; Am2.2-beta2AR cells, FAP surface receptor; hits give low values; percent response (surface receptor), % at 10 µM; 1,100 tested, 25% active;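 active = surface receptor percent response at or below 58%, roughly 3 SD from nonfluorescent compounds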
B2AR FAP counter = counter-screen for beta-2AR agonists: fluorescence in Am2.2 cells; FAP fluorogen flow cytometry, fluorescence counterscreen; hits give low values; calls only at 10 µM; AID 588765; shares compounds with Beta2AR agonist; 1,100 tested, under 10 active;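 active = percent response below a set limit in fluorescence channel 1 and below 50% in channel 8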
Hits are given with their value; . = inactive; / = no result shown; + = active, no number.

SMILES	Beta2AR agonist	CXCR6 inh	EBI2 block	APJ ag	CCR6 antagonist	APJ antagonist	Beta2AR ag CP1	B2AR FAP counter
N=c1n(Cc2ccc(Cl)cc2)c2ccccc2n1CC(O)COc1ccccc1 (centres undefined)	43	.	.	15	.	.	19	.
CSc1ncccc1C(=O)NCCc1ccc(S(N)(=O)=O)cc1	.	.	.	.	.	.	/	/
CC(=O)Nc1ccc(-c2ccnc3c2CC(C)(C(=O)Nc2ccc4c(c2)OCO4)O3)cc1 (centres undefined)	/	.	.	/	/	/	/	/
COc1ccc(C2C(C#N)=C(N)Oc3c2sc2nc(C)cc(C)c32)cc1 (centres undefined)	80	.	.	.	.	.	43	.
CNc1cc(CSc2ccc(Cl)cc2)nc(C)n1	.	.	.	.	.	.	/	/
Cc1ccc(NC(=O)C(C)OC(=O)c2ccc(NC(=O)CC#N)cc2)cc1S(=O)(=O)N1CCOCC1 (centres undefined)	.	.	.	.	.	.	/	/
Cc1ccc(C(=O)Nc2ccc(O)cc2C(=O)O)cc1C	.	.	.	.	.	.	.	.
O=C(Nc1ccc2c(c1)OCCO2)N1CCN(c2ccc(F)cc2)CC1	.	.	.	.	.	.	/	/
COc1ccc(C(CCNCc2ccc(OC)c(OC)c2)c2ccc(F)cc2)cc1 (centres undefined)	.	.	.	.	.	.	.	.
COc1cc(/C=N/NC(=O)c2nnn(-c3nonc3N)c2C)ccc1OCc1ccc(Cl)cc1	/	.	.	/	/	/	/	/
O=C(O)c1cc(O)ccc1NC(=O)c1cccc2ccccc12	69.1	.	.	.	.	.	.	.
CCN1CCN(c2ccc(NC(=O)c3ccc(Br)o3)cc2)CC1	.	.	.	.	.	.	.	.
COc1ccc(S(=O)(=O)N(Cc2cccnc2)Cc2cc3ccccc3[nH]c2=O)cc1	.	.	.	.	.	.	.	.
COCCn1c(SCc2nnc(-c3ccccc3)o2)nc2sc3c(c2c1=O)CCC3	121	.	.	/	.	/	.	.
O=[N+]([O-])c1ccc(-[n+]2ccc3ccccc3c2)c([N+](=O)[O-])c1	47	.	.	.	.	.	40	.
COc1cc(NC(=O)c2ccco2)c(OC)cc1NC(=O)c1cc(OC)c(OC)c(OC)c1	.	.	.	.	.	.	.	.
CCn1nc(NS(=O)(=O)c2ccccc2)c2cc3cccc(C)c3nc21	.	.	.	.	.	.	/	.
N=c1n(CC(=O)c2ccc([N+](=O)[O-])cc2)c2ccccc2n1Cc1ccccc1	98	.	.	.	.	.	40	.
O=C(N/N=C/c1ccc(F)cc1)c1sccc1OCc1ccc(F)cc1	.	.	.	.	.	.	/	/
Cc1cc(C)n2nc(C(=O)Nc3cccc(S(=O)(=O)N(C)c4ccccc4)c3)nc2n1	75	.	.	.	.	.	12	.
COCCNC(=O)c1c(N)n(CCCn2ccnc2)c2nc3ccccc3nc12	65	.	.	.	.	.	.	.
CCOC(=O)c1cn(C2CC2)c2c(F)c(NCCCN(C)C)c(F)cc2c1=O	63.9	.	.	.	.	.	37.8	.
O=C(COc1ccc(S(=O)(=O)N2CCOCC2)cc1)Nc1ccc2c(c1)OCCO2	.	.	.	.	.	.	.	.
C=CCc1cc(Cl)ccc1OCCCNC(C)C	62	.	.	.	.	.	.	.
Cc1ccc(S(=O)(=O)N(Cc2cccnc2)Cc2cc3ccccc3[nH]c2=O)cc1	.	.	.	.	.	.	.	.
SMILES	Beta2AR agonist	CXCR6 inh	EBI2 block	APJ ag	CCR6 antagonist	APJ antagonist	Beta2AR ag CP1	B2AR FAP counter
COc1cc(-c2cc(N)n(S(=O)(=O)c3ccccc3)n2)cc(OC)c1OC	62	.	.	.	.	.	.	.
CC(C)c1nnc(NC(=O)CCS(=O)(=O)c2nc(-c3cccs3)cc(C(F)(F)F)n2)s1	96.7	.	.	.	.	.	54.8	.
Cc1c(C(=O)N2CCc3ccccc3C2)oc2ccc(S(=O)(=O)N3CCCCCC3)cc12	48	.	.	.	.	.	.	.
COc1ccc(C(CCNCc2ccc(N(C)C)cc2)c2ccccc2)cc1 (centres undefined)	.	.	.	.	.	.	.	.
CN(CC(=O)NCCc1ccc(F)cc1)Cc1cccc(Cl)c1	.	.	.	.	.	.	/	/
COc1ccc(CCC(=O)N2CCN(S(=O)(=O)c3cccs3)CC2)cc1	.	.	.	.	.	.	/	/
O=C(CCCCCNc1nc(=S)[nH]c2ccccc12)NCCc1ccc(Cl)cc1	55	.	.	.	.	.	.	.
CCc1cccc(C)c1NC(=O)CCCN1C(=O)CN(C)C1=O	.	.	.	.	.	.	/	/
OC(COc1ccccc1)CN1CCCCC1 (centres undefined)	.	.	.	/	.	/	/	/
N=c1n(CC(=O)c2ccc(Br)cc2)c2ccccc2n1Cc1ccccc1	74	.	.	.	.	.	33	.
O=C(CCN1C(=O)/C(=C/c2ccccc2Cl)SC1=S)NNC(=O)c1ccccc1O	.	.	.	.	.	.	/	/
CCCCN(C(=O)CSc1n[nH]c(-c2ccc(C)cc2)n1)c1c(N)n(CCCC)c(=O)[nH]c1=O	.	.	.	.	.	.	/	/
O=C(Nc1ccc(N2CCN(C(=O)c3ccccc3)CC2)cc1)c1ccc(Br)o1	.	.	.	.	.	.	.	.
N=c1n(CC(=O)c2ccc([N+](=O)[O-])cc2)c2ccccc2n1Cc1ccccc1Cl	93	.	.	/	.	/	24	+
O=Cc1c(NCc2ccccc2F)c2ccccc2[nH]c1=O	.	.	.	.	.	.	/	/
N/C(=N\OC(=O)c1ccccc1)c1ccncc1	.	.	.	.	.	.	/	/
CCn1nc(NS(=O)(=O)c2ccc(F)cc2)c2cc3cccc(C)c3nc21	.	.	.	.	.	.	.	.
CCOC(=O)c1c(C)oc(=O)c(CC)c1O	/	.	.	/	/	/	/	/
O=C(COc1ccc(S(=O)(=O)N2CCOCC2)cc1)Nc1ccc(Br)cc1	.	.	.	.	.	.	.	.
